# Test results reported in ChEMBL document CHEMBL1137731, “Cytotoxicity and TOP1-targeting activity of 8- and 9-amino derivatives of 5-butyl- and 5-(2-N,N-dimethylamino)ethyl-5H-dibenzo[c,h][1,6]naphthyridin-6-ones” (Eur J Med Chem, 2009).
# Experiments:
# Homo sapiens = organism: Homo sapiens; assay: Inhibition of human recombinant topoisomerase 1 expressed in Escherichia coli assessed as drug level causing 10% mediated DNA cleavage relative to topotecan
# Summary of the method: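 Recombinant human TOP1, expressed in E. coli as a T7-system fusion protein, was incubated with drug and 3′-end-labelled plasmid YepG for 30 min at room temperature. Reactions were stopped with SDS and proteinase K (1 h, 37 °C), alkali-denatured, and run on a neutral agarose gel. The read-out was the concentration giving 10% cleavage, expressed relative to topotecan set at 1.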
# P388 = assay: Cytotoxicity against mouse P388 cells by MTT method; assay type: functional, cell-based
# Summary of the method: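 MTT assay with P388 mouse leukaemia cells grown in suspension at 37 °C, 5% CO2, in RPMI with 10% heat-inactivated FBS, 2 mM L-glutamine and penicillin/streptomycin. Cells were exposed continuously to varying drug concentrations for 4 days, with a drug-free control, and MTT was read at day 4. The IC50 came from at least two assays, each in six replicate wells.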
# [1] = Cytotoxicity against human KB3-1 cells by MTT method; assay type: functional, cell-based; conditions: KB 3-1
# [2] = Cytotoxicity against multidrug resistant human KBV1 cells overexpressing MDR1 by MTT method; assay type: functional, cell-based; conditions: KB-V1
# [3] = Cytotoxicity against multidrug resistant human KBH5.0 cells overexpressing BCRP by MTT method; assay type: functional, cell-based; conditions: KBH5.0 cell
# RPMI8402 (human) = assay: Cytotoxicity against human RPMI8402 cells by MTT method; conditions: RPMI-8402
compound,measurement,setting,value
CCCCn1c(=O)c2ccc(N)cc2c2cnc3cc4c(cc3c21)OCO4,Activity,Homo sapiens,> 20
same,IC50,P388,6000 nM
same,IC50,[1],5800 nM
same,IC50,[2],2500 nM
same,IC50,[3],3500 nM
same,IC50,RPMI8402 (human),3500 nM
CN(C)CCn1c(=O)c2cc([N+](=O)[O-])ccc2c2cnc3cc4c(cc3c21)OCO4,Activity,Homo sapiens,0.2
same,IC50,P388,9 nM
same,IC50,[1],26 nM
same,IC50,[2],25 nM
same,IC50,[3],25 nM
same,IC50,RPMI8402 (human),5 nM
CN(C)CCn1c(=O)c2cc(N)ccc2c2cnc3cc4c(cc3c21)OCO4,Activity,Homo sapiens,8
same,IC50,P388,40 nM
same,IC50,[1],230 nM
same,IC50,[2],280 nM
same,IC50,[3],330 nM
same,IC50,RPMI8402 (human),90 nM
CCCCn1c(=O)c2cc(NC(=O)CN(C)C)ccc2c2cnc3cc4c(cc3c21)OCO4,Activity,Homo sapiens,> 20
same,IC50,P388,250 nM
same,IC50,[1],1500 nM
same,IC50,[2],2600 nM
same,IC50,[3],1600 nM
same,IC50,RPMI8402 (human),330 nM
CCCCn1c(=O)c2cc([N+](=O)[O-])ccc2c2cnc3cc4c(cc3c21)OCO4,Activity,Homo sapiens,> 10
same,IC50,P388,150 nM
same,IC50,[1],400 nM
same,IC50,[2],300 nM
same,IC50,[3],500 nM
same,IC50,RPMI8402 (human),2400 nM
CC[C@@]1(O)C(=O)OCc2c1cc1n(c2=O)Cc2cc3ccccc3nc2-1 [CAMPTOTHECIN],Activity,Homo sapiens,0.2
same,IC50,P388,14 nM
same,IC50,RPMI8402 (human),6 nM
CN(C)CCn1c(=O)c2ccc(N)cc2c2cnc3cc4c(cc3c21)OCO4,Activity,Homo sapiens,0.5
same,IC50,P388,28 nM
same,IC50,[1],130 nM
same,IC50,[2],130 nM
same,IC50,[3],150 nM
same,IC50,RPMI8402 (human),33 nM
CN(C)CCNc1ccc2c(c1)c(=O)n(CCN(C)C)c1c3cc4c(cc3ncc21)OCO4,Activity,Homo sapiens,> 20
same,IC50,P388,40 nM
same,IC50,[1],50 nM
same,IC50,[2],410 nM
same,IC50,[3],300 nM
same,IC50,RPMI8402 (human),120 nM
CN(C)CCNc1ccc2c(=O)n(CCN(C)C)c3c4cc5c(cc4ncc3c2c1)OCO5,Activity,Homo sapiens,> 20
same,IC50,P388,60 nM
same,IC50,[1],120 nM
same,IC50,[2],550 nM
same,IC50,[3],320 nM
same,IC50,RPMI8402 (human),850 nM
CC[C@@]1(O)C(=O)OCc2c1cc1n(c2=O)Cc2cc3c(CN(C)C)c(O)ccc3nc2-1 [TOPOTECAN],IC50,P388,45 nM
same,IC50,[1],40 nM
same,IC50,[2],440 nM
same,IC50,[3],440 nM
same,IC50,RPMI8402 (human),21 nM
CCCCn1c(=O)c2ccc([N+](=O)[O-])cc2c2cnc3cc4c(cc3c21)OCO4,Activity,Homo sapiens,> 10
same,IC50,P388,700 nM
same,IC50,[1],310 nM
same,IC50,[2],850 nM
same,IC50,[3],360 nM
same,IC50,RPMI8402 (human),480 nM
CCCCn1c(=O)c2cc(NCCN(C)C)ccc2c2cnc3cc4c(cc3c21)OCO4,Activity,Homo sapiens,> 20
same,IC50,P388,780 nM
same,IC50,[1],1700 nM
same,IC50,[2],3200 nM
same,IC50,[3],1700 nM
same,IC50,RPMI8402 (human),1570 nM
CCCCn1c(=O)c2ccc(NC(=O)CN(C)C)cc2c2cnc3cc4c(cc3c21)OCO4,Activity,Homo sapiens,> 20
same,IC50,P388,600 nM
same,IC50,[1],900 nM
same,IC50,[2],2000 nM
same,IC50,[3],1900 nM
same,IC50,RPMI8402 (human),300 nM
CCCCn1c(=O)c2ccc(NCCN(C)C)cc2c2cnc3cc4c(cc3c21)OCO4,Activity,Homo sapiens,> 20
same,IC50,P388,1800 nM
same,IC50,[1],3000 nM
same,IC50,[2],4500 nM
same,IC50,[3],3500 nM
same,IC50,RPMI8402 (human),1800 nM
CN(C)CCn1c(=O)c2ccc(NC(=O)CN(C)C)cc2c2cnc3cc4c(cc3c21)OCO4,Activity,Homo sapiens,> 20
same,IC50,P388,35 nM
same,IC50,[1],36 nM
same,IC50,[2],190 nM
same,IC50,[3],120 nM
same,IC50,RPMI8402 (human),35 nM
CN(C)CCn1c(=O)c2cc(NC(=O)CN(C)C)ccc2c2cnc3cc4c(cc3c21)OCO4,Activity,Homo sapiens,> 20
same,IC50,P388,100 nM
same,IC50,[1],180 nM
same,IC50,[2],600 nM
same,IC50,[3],240 nM
same,IC50,RPMI8402 (human),120 nM
CCCCn1c(=O)c2cc(N)ccc2c2cnc3cc4c(cc3c21)OCO4,Activity,Homo sapiens,> 20
same,IC50,P388,280 nM
same,IC50,[1],3200 nM
same,IC50,[2],2500 nM
same,IC50,[3],3500 nM
same,IC50,RPMI8402 (human),1250 nM
CN(C)CCn1c(=O)c2ccc([N+](=O)[O-])cc2c2cnc3cc4c(cc3c21)OCO4,Activity,Homo sapiens,0.1
same,IC50,P388,5 nM
same,IC50,[1],5 nM
same,IC50,[2],4 nM
same,IC50,[3],5 nM
same,IC50,RPMI8402 (human),2 nM
